Test results published in ChEMBL document CHEMBL1921722, “In vitro and in vivo evaluation of select kahalalide F analogs with antitumor and antifungal activities” (Bioorg Med Chem, 2011).

Tests used:
Type in all cases: functional
HT-29 [1] = test: Cytotoxicity against human HT-29 cells assessed as cell growth at 800 nM by sulforhodamine B assay relative to control; settings: read-out: Activity
NCI-H226 [2] = test: Cytotoxicity against human NCI-H226 cells by sulforhodamine B assay
Summary of the method: (§1)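 NCI Developmental Therapeutics Program 60-cell-line human tumor panel screen, run at NCI. A single-concentration pre-screen was followed by a five-concentration dose-response in 10-fold steps. GI50 is the concentration that reduces growth of treated cells to half that of untreated control cells. TGI is the concentration that completely halts growth.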

OVCAR-3 [3] = test: Cytotoxicity against human OVCAR3 cells assessed as cell growth at 8 nM by sulforhodamine B assay relative to control; settings: read-out: Activity
MDA-MB-435 = test: Cytotoxicity against human MDA-MB-435 cells by sulforhodamine B assay; summary of the method: as §1
K562 = test: Cytotoxicity against human K562 cells by sulforhodamine B assay; summary of the method: as §1
OVCAR-4 = test: Cytotoxicity against human OVCAR4 cells assessed as cell growth at 8 nM by sulforhodamine B assay relative to control; settings: read-out: Activity
UACC-257 [4] = test: Cytotoxicity against human UACC257 cells assessed as cell growth at 80 nM by sulforhodamine B assay relative to control; settings: read-out: Activity
A549 [5] = test: Cytotoxicity against human A549 cells assessed as cell growth at 8 nM by sulforhodamine B assay relative to control; settings: read-out: Activity
Summary of the method: (§2)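 Run at NCI in the DTP 60-cell-line human tumor panel by standard procedure. Compounds were first screened at a single concentration, then tested at five tenfold-spaced concentrations. GI50 is the concentration reducing treated-cell growth to half that of untreated controls; TGI is the concentration completely halting growth.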

ACHN [6] = test: Cytotoxicity against human ACHN cells assessed as cell growth at 8 uM by sulforhodamine B assay relative to control; settings: read-out: Activity; summary of the method: as §2
UACC-257 [7] = test: Cytotoxicity against human UACC257 cells assessed as cell growth at 8 nM by sulforhodamine B assay relative to control; settings: read-out: Activity
TK-10 [8] = test: Cytotoxicity against human TK10 cells assessed as cell growth at 8 nM by sulforhodamine B assay relative to control; settings: read-out: Activity
RPMI-8226 [9] = test: Cytotoxicity against human RPMI8226 cells assessed as cell growth at 8 nM by sulforhodamine B assay relative to control; settings: read-out: Activity
RPMI-8226 [10] = test: Cytotoxicity against human RPMI8226 cells by sulforhodamine B assay; summary of the method: as §1
DU-145 = test: Cytotoxicity against human DU145 cells by sulforhodamine B assay
Summary of the method: (§3)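 Run by the NCI Developmental Therapeutics Program on its 60-line human tumour cell panel using the standard procedure. Compounds went through a single-concentration prescreen first, and those active by NCI criteria went on to a five-concentration growth-inhibition test. GI50 is the concentration that cuts growth of treated cells to half that of untreated control cells.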

NCI-H23 = test: Cytotoxicity against human NCI-H23 cells by sulforhodamine B assay; summary of the method: as §1
NCI-H460 [11] = test: Cytotoxicity against human NCI-H460 cells assessed as cell growth at 80 nM by sulforhodamine B assay relative to control; settings: read-out: Activity
ACHN [12] = test: Cytotoxicity against human ACHN cells assessed as cell growth at 80 uM by sulforhodamine B assay relative to control; settings: read-out: Activity; summary of the method: as §2
NCI/ADR-RES = test: Cytotoxicity against human NCI/ADR-RES cells assessed as cell growth at 80 nM by sulforhodamine B assay relative to control; settings: read-out: Activity
SNB-75 [13] = test: Cytotoxicity against human SNB75 cells assessed as cell growth at 8 nM by sulforhodamine B assay relative to control; settings: read-out: Activity
NCI-H226 [14] = test: Cytotoxicity against human NCI-H226 cells assessed as cell growth at 8 nM by sulforhodamine B assay relative to control; settings: read-out: Activity
KM12 [15] = test: Cytotoxicity against human KM12 cells assessed as cell growth at 80 uM by sulforhodamine B assay relative to control; settings: read-out: Activity
HCT-15 = test: Cytotoxicity against human HCT15 cells by sulforhodamine B assay; summary of the method: as §3
KM12 [16] = test: Cytotoxicity against human KM12 cells assessed as cell growth at 8 nM by sulforhodamine B assay relative to control; settings: read-out: Activity
TK-10 [17] = test: Cytotoxicity against human TK10 cells by sulforhodamine B assay; summary of the method: as §1
NCI-H460 [18] = test: Cytotoxicity against human NCI-H460 cells assessed as cell growth at 8 nM by sulforhodamine B assay relative to control; settings: read-out: Activity
U-251 [19] = test: Cytotoxicity against human U251 cells assessed as cell growth at 8 nM by sulforhodamine B assay relative to control; settings: read-out: Activity
MDA-MB-231 = test: Cytotoxicity against human MDA-MB-231 cells assessed as cell growth at 800 nM by sulforhodamine B assay relative to control; settings: read-out: Activity
A549 [20] = test: Cytotoxicity against human A549 cells assessed as cell growth at 800 nM by sulforhodamine B assay relative to control; settings: read-out: Activity; summary of the method: as §2
SNB-75 [21] = test: Cytotoxicity against human SNB75 cells assessed as cell growth at 80 nM by sulforhodamine B assay relative to control; settings: read-out: Activity
NCI-H522 = test: Cytotoxicity against human NCI-H522 cells assessed as cell growth at 8 nM by sulforhodamine B assay relative to control; settings: read-out: Activity
SK-OV-3 = test: Cytotoxicity against human SKOV3 cells assessed as cell growth at 80 nM by sulforhodamine B assay relative to control; settings: read-out: Activity
M14 = test: Cytotoxicity against human M14 cells assessed as cell growth at 80 uM by sulforhodamine B assay relative to control; settings: read-out: Activity
OVCAR-3 [22] = test: Cytotoxicity against human OVCAR3 cells assessed as cell growth at 80 nM by sulforhodamine B assay relative to control; settings: read-out: Activity
U-251 [23] = test: Cytotoxicity against human U251 cells assessed as cell growth at 800 nM by sulforhodamine B assay relative to control; settings: read-out: Activity
COLO 205 [24] = test: Cytotoxicity against human COLO205 cells assessed as cell growth at 800 nM by sulforhodamine B assay relative to control; settings: read-out: Activity; summary of the method: as §2
MCF7 = test: Cytotoxicity against human MCF7 cells assessed as cell growth at 800 nM by sulforhodamine B assay relative to control; settings: read-out: Activity
HCT-116 = test: Cytotoxicity against human HCT116 cells assessed as cell growth at 8 uM by sulforhodamine B assay relative to control; settings: read-out: Activity
HT-29 [25] = test: Cytotoxicity against human HT-29 cells assessed as cell growth at 80 nM by sulforhodamine B assay relative to control; settings: read-out: Activity
COLO 205 [26] = test: Cytotoxicity against human COLO205 cells assessed as cell growth at 8 nM by sulforhodamine B assay relative to control; settings: read-out: Activity; summary of the method: as §2

C/C=C1\NC(=O)[C@H](Cc2ccccc2)NC(=O)[C@@H](C(C)C)NC(=O)[C@@H]([C@@H](C)CC)NC(=O)[C@H](NC(=O)[C@H](NC(=O)[C@H](CCCNCc2ccc(N3CCOCC3)cc2)NC(=O)[C@H]2CCCN2C(=O)[C@H](NC(=O)[C@@H](NC(=O)[C@@H](NC(=O)[C@H](NC(=O)CCCC(C)C)C(C)C)[C@@H](C)O)C(C)C)C(C)C)[C@@H](C)CC)[C@@H](C)OC(=O)[C@H](C(C)C)NC1=O showed a growth at 0.8 µM (HT-29 [1]) of 3%, a GI50 (NCI-H226 [2]) of 1660 nM and a TGI (NCI-H226 [2]; read-out: pTGI (converted)) of 3.39 µM. For the same molecule, the growth at 0.008 µM (OVCAR-3 [3]) was 100%, the GI50 (MDA-MB-435) was 1290 nM and the TGI (MDA-MB-435; read-out: pTGI (converted)) was 2450 nM. It also gave a GI50 (K562) of 4.79 µM, a CC50 (K562; read-out: pLC50 (the source's name) (converted)) greater than 75.9 µM and a TGI (K562; read-out: pTGI (converted)) of 22.9 µM. It also gave a growth at 0.008 µM (OVCAR-4) of 103%, a growth at 0.08 µM (UACC-257 [4]) of 103% and a growth at 0.008 µM (A549 [5]) of 99%. It also gave a growth at 8 µM (ACHN [6]) of -84%, a growth at 0.008 µM (UACC-257 [7]) of 101% and a growth at 0.008 µM (TK-10 [8]) of 118%. The growth at 0.008 µM (RPMI-8226 [9]) was 111%, the GI50 (RPMI-8226 [10]; read-out: GI50) was 1130 nM and the TGI (RPMI-8226 [10]; read-out: TGI) was 2510 nM. The GI50 (RPMI-8226 [10]; read-out: pGI50 (converted)) was 1120 nM, the TGI (RPMI-8226 [10]; read-out: pTGI (converted)) was 2510 nM and the LC50 (DU-145) was 513 nM. It also gave a GI50 (DU-145; read-out: GI50) of 128 nM, a TGI (DU-145; read-out: TGI) of 257 nM and a GI50 (DU-145; read-out: pGI50 (converted)) of 129 nM. The TGI (DU-145; read-out: pTGI (converted)) was 257 nM, the GI50 (NCI-H23) was 1550 nM and the LC50 (NCI-H23) was 6.31 µM. The TGI (NCI-H23; read-out: pTGI (converted)) was 3.09 µM, the growth at 0.08 µM (NCI-H460 [11]) was 103% and the growth at 80 µM (ACHN [12]) was -76%. The growth at 0.08 µM (NCI/ADR-RES) was 82%, the growth at 0.008 µM (SNB-75 [13]) was 110% and the growth at 0.008 µM (NCI-H226 [14]) was 94%. For the same molecule, the growth at 80 µM (KM12 [15]) was 9%, the GI50 (HCT-15; read-out: GI50) was 264 nM and the TGI (HCT-15; read-out: TGI) was 814 nM. The GI50 (HCT-15; read-out: pGI50 (converted)) was 263 nM, the TGI (HCT-15; read-out: pTGI (converted)) was 813 nM and the growth at 0.008 µM (KM12 [16]) was 106%. For the same molecule, the GI50 (TK-10 [17]) was 1480 nM, the LC50 (TK-10 [17]) was 5.37 µM and the TGI (TK-10 [17]; read-out: pTGI (converted)) was 2820 nM. For the same molecule, the growth at 0.008 µM (NCI-H460 [18]) was 99%, the growth at 0.008 µM (U-251 [19]) was 94% and the growth at 0.8 µM (MDA-MB-231) was 86%. It also gave a growth at 0.8 µM (A549 [20]) of -40%, a growth at 0.08 µM (SNB-75 [21]) of 113% and a growth at 0.008 µM (NCI-H522) of 99%. The growth at 0.08 µM (SK-OV-3) was 101%, the growth at 80 µM (M14) was -69% and the growth at 0.08 µM (OVCAR-3 [22]) was 87%. It also gave a growth at 0.8 µM (U-251 [23]) of 72%, a growth at 0.8 µM (COLO 205 [24]) of -52% and a growth at 0.8 µM (MCF7) of 91%. For the same molecule, the growth at 8 µM (HCT-116) was -66%, the growth at 0.08 µM (HT-29 [25]) was 93% and the growth at 0.008 µM (COLO 205 [26]) was 103%.
